Consider nine compounds from ChEMBL document CHEMBL3627612, “Hirsutinolide Series Inhibit Stat3 Activity, Alter GCN1, MAP1B, Hsp105, G6PD, Vimentin, TrxR1, and Importin α-2 Expression, and Induce Antitumor Effects against Human Glioma” (J Med Chem, 2015).

Active and inactive are the calls of the source. The calls are words filed in the database; no cut-off is given here.

In one data set the test system is U-251. Put plainly: Antiproliferative activity against human U251MG cells at 5 uM for 72 hrs by cyquant assay. Type of data set: functional. In short, it runs like this:
(§1)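 CyQuant proliferation assay after 72 h compound exposure of cultured cells; relative viability normalized to DMSO-treated control; IC50 values derived. Glioma lines grown in RPMI or DMEM with 10% FBS and 1% nonessential amino acids.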

In the next data set the test system is MDA-MB-231. Put plainly: Antiproliferative activity against human MDA-MB-231 cells at 5 uM for 72 hrs by cyquant assay. Type of data set: functional, cell-based.
Another data set concerns SF-295. Put plainly: Antiproliferative activity against human SF295 cells at 5 uM for 72 hrs by cyquant assay. Format: functional, cell-based.
Data set [1] in a line: Cytotoxicity against mouse NIH/3T3 cells at 5uM after 72 hrs by cyquant cells. Type of data set: cell-based. As to conditions: nih3t3, 72 h. The essentials:
as §1

For data set [2], the target named is Signal transducer and activator of transcription 3 (Mus musculus) (UniProt P42227). Put plainly: Inhibition of Stat3 dimer DNA binding activity in mouse NIH3T3/vSrc nuclear extract at 5 uM preincubated for 30 mins followed by addition of radiolabeled probe hSIE for 30 mins by EMSA.
Sequence of Signal transducer and activator of transcription 3 (Mus musculus) (P42227 whole entry): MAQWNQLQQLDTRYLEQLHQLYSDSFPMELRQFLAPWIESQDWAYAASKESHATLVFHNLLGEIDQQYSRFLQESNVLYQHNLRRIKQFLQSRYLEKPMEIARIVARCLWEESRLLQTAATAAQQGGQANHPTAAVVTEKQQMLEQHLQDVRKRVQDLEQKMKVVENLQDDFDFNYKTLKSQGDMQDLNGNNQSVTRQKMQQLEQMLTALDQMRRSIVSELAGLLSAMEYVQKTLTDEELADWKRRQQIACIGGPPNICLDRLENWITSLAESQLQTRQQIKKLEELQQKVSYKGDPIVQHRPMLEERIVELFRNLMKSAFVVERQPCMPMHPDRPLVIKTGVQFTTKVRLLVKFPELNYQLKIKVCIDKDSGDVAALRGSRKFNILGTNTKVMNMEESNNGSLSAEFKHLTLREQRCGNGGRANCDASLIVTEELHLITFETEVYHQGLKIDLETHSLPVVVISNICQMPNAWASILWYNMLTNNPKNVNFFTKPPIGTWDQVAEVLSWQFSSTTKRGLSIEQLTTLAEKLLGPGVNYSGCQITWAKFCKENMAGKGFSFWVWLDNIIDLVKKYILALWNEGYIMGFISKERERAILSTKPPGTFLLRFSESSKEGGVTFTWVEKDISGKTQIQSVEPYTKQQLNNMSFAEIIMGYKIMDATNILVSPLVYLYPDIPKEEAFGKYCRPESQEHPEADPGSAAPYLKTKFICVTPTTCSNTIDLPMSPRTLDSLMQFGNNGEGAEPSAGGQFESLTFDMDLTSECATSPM

For `CO[C@]12CC[C@](C)(/C=C3/OC(=O)C(CO)=C3[C@@H](O)C[C@H]1C)O2`, the inhibition entry with U-251 and with MDA-MB-231 was “Active” in each case. Besides, in the data set with SF-295, the inhibition entry is “inactive”. Besides, the Activity entry in data set [1] is reported as “Non-toxic”.

Regarding `C[C@@H]1C[C@H](O)C2=C(COC(=O)/C=C/c3ccc(C(F)(F)F)cc3)C(=O)O/C2=C/[C@@]2(C)CC[C@]1(O)O2`, the inhibition result (with U-251; in data set [2]) was “Active” in each case.

For the compound `C[C@@H]1C[C@H](O)C2=C(COC(=O)/C=C/c3ccc(F)cc3)C(=O)O/C2=C/[C@@]2(C)CC[C@]1(O)O2`, the inhibition entry (in the data set on U-251; with MDA-MB-231; in data set [2]) was “Active” in each case. In addition, the Activity entry in data set [1] is listed as “Toxic”.

As for `C[C@@H]1C[C@H](O)C2=C(CO)C(=O)O/C2=C/[C@@]2(C)CC[C@]1(O)O2`, the inhibition entry in the data set on U-251 and in the data set with MDA-MB-231 was “inactive” in each case. Moreover, the inhibition entry (in the data set on SF-295; in data set [2]) was “Active” throughout. For the same compound, the Activity entry in data set [1] is listed as “Non-toxic”.

For the compound `CC(C)=CC(=O)OCC1=C2/C(=C\[C@@]3(C)CC[C@](O)(O3)[C@H](C)C[C@@H]2O)OC1=O`, the inhibition entry in data set [2] is “Active”.

`C/C=C(\C)C(=O)O[C@H]1C[C@@H](C)[C@]2(OC)CC[C@](C)(/C=C3/OC(=O)C(COC(=O)/C=C/c4ccccc4)=C31)O2`: the inhibition entry (in the data set on U-251; in the data set on MDA-MB-231; in data set [2]) was “Active” throughout. In data set [1], the Activity entry is “Toxic”.

With `C/C(=C\CO)C(=O)O[C@H]1C[C@@H](C)[C@]2(O)CC[C@](C)(/C=C3/OC(=O)C(CO)=C31)O2`, the inhibition result in the data set on U-251, with MDA-MB-231 and in the data set with SF-295 was “inactive” each time. Besides, the Activity entry in data set [1] is on record as “Non-toxic”. The inhibition result in data set [2] is “Active”.

Consider `CCCC(CCC)C(=O)OCC1=C2/C(=C\[C@@]3(C)CC[C@](O)(O3)[C@H](C)C[C@@H]2O)OC1=O`, for which the inhibition entry (with U-251; in the data set with MDA-MB-231; in data set [2]) was “Active” each time. The Activity entry in data set [1] is “Toxic”.

In the case of `C/C=C(\C)C(=O)O[C@H]1C[C@@H](C)[C@]2(OC)CC[C@](C)(/C=C3/OC(=O)C(CO)=C31)O2`, the inhibition entry in the data set with U-251 and in the data set on SF-295 was “Active” throughout. For the same compound, the inhibition result with MDA-MB-231 was “inactive”. Further, in data set [1], the Activity entry is reported as “Non-toxic”.
